High-throughput results deposited in PubChem by several laboratories.
ADAM17 inh – inhibitors of human ADAM17; recombinant ADAM17, EDANS/DABCYL FRET peptide cleavage; inhibition, % at 6.95 µM; 370,000 tested, 0.83% active; AID 720648;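 active = inhibition above the mean of compounds lying between control limits plus 3 SD, set per campaign, cut at about 8.5% in these data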;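 note: 0% = DMSO-only wells as the low control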
Arrestin-AP2 inh – blocks beta-arrestin peptide binding to AP2 adaptin; inhibition, % at 10 µM; 340,000 tested, 0.31% active; FITC-arrestin peptide / GST-AP2 beads, flow cytometry; AP2 beta2 appendage carries R879A mutation;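 active = inhibition above a set limit, near 3 SD of compounds lacking own fluorescence, cut at about 54% in these data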;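 note: plate controls were DMSO wells for no effect and 5 µM unlabelled arrestin peptide for full effect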
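System: GST-AP2 R879A glutathione beads; medium: PBS, Tween 20 0.05%, BSA 0.1%; reagent: fluorescein-tagged arrestin peptide at 50 nM final; schedule: pre-incubation 12 min, peptide binding 1 h, room temperature; detection: flow cytometry, FL1 (488/535 nm); read-out: inhibition as reduced fluorescein signal on beads, percent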
CaV13 FRET inh – Disruptors of the CACNA1D IQ motif to Ca2+-dependent inactivation inhibitor domain association, primary screening, Förster resonance energy transfer in intact living …; AID 743397; 340,000 tested, 0.098% active; HEK cells, CFP/YFP FRET ICDI-IQ, plate reader, 10 min; percent FRET-ratio fall versus neutral wells; inhibition, % at 12.3 µM;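 active = mean replicate inhibition of at least 30% and at least 1% of replicates passing that level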;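 note: 0% = median of the neutral control wells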
FAS TE block – blocks the thioesterase domain of human fatty acid synthase; P49327; recombinant FAS-TE, OMFH fluorogenic substrate, fluorescence endpoint; inhibition, % at 15 µM; 360,000 tested, 0.67% active; AID 602261;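 active = compounds whose normalised, plate-corrected inhibition of enzyme fluorescence in the single-dose primary screen is 50% or more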;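 note: 0% = DMSO with enzyme and 100% = substrate without enzyme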
CendR NRP1 mod – alters CendR peptide binding to human NRP-1; O14786; FAM-RPARPAR peptide binding to NRP-1, fluorescence polarization; inhibition, % at 25 µM; 360,000 tested, 0.85% active; AID 602438;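 active = inhibition or corrected inhibition above about 18%, plus a signal ratio from 0.5 to 1.5, limit read from the data, passing the limit was not always enough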
ADAM10 inh – inhibitors of human ADAM10; recombinant ADAM10, EDANS/DABCYL FRET peptide cleavage, 3 h; inhibition, % at 7 µM; 370,000 tested, 0.62% active; AID 720582;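 active = inhibition above a per-campaign cutoff equal to the mean of compounds falling between control-based bounds plus 3 SD, cut at about 20% in these data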;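 note: 0% = DMSO wells while the 100% control is not disclosed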
* hit, by the source's call. Only some compounds are listed: those with a hit (about 2.9% of all), similar ones and a draw of the others.

`Cc1ccc(S(=O)(=O)c2cc3ccccc3oc2=O)cc1` gave ADAM17 inh -4.5, Arrestin-AP2 inh -1.1, CaV13 FRET inh -4.9, FAS TE block -7.1, CendR NRP1 mod 2.3 and ADAM10 inh -17.1.
For C[C@H](CO)N1C[C@H](C)[C@H](CN(C)C(=O)Nc2ccc(F)cc2)Oc2ncc(Br)cc2C1=O the results were ADAM17 inh -3.9, CaV13 FRET inh -5.8 and ADAM10 inh -1.8.
Screening CCn1c(C)nc2cc(OC)ccc21 returned ADAM17 inh 3.4, Arrestin-AP2 inh -1.2, CaV13 FRET inh -5.1, FAS TE block -0.2, CendR NRP1 mod 20.9* and ADAM10 inh 1.9.
Screening Cc1ccc(-c2csc(NC(=O)c3cccc(S(=O)(=O)N4CCN(C)CC4)c3)n2)cc1 returned ADAM17 inh -2.0, Arrestin-AP2 inh 25.3, CaV13 FRET inh -4.1, FAS TE block 16.6, CendR NRP1 mod 2.3 and ADAM10 inh 10.2.
CNC(=O)NC(=O)C(C)OC(=O)c1c(C)noc1C (stereo not given) was read as ADAM17 inh 0.5, Arrestin-AP2 inh 8.3, CaV13 FRET inh -5.3, FAS TE block -4.6, CendR NRP1 mod 43.1* and ADAM10 inh 2.5.
Screening O=C(Nc1nc(-c2ccc(S(=O)(=O)N3CCCC3)cc2)cs1)c1cccs1 returned ADAM17 inh 3.3, Arrestin-AP2 inh 3.9, CaV13 FRET inh -1.5, FAS TE block 52.0*, CendR NRP1 mod -5.9 and ADAM10 inh 4.7.
For O=C(Nc1nc(-c2ccc(S(=O)(=O)N3CCCCCC3)cc2)cs1)c1cccs1 the results were ADAM17 inh -1.5, Arrestin-AP2 inh -2.8, CaV13 FRET inh -4.3, FAS TE block 29.3, CendR NRP1 mod -7.5 and ADAM10 inh -1.4.
`Cc1ccc(C(=O)N2CCN(c3ccc(C(F)(F)F)cn3)CC2)cc1` gave ADAM17 inh -3.4, Arrestin-AP2 inh 0.3, FAS TE block 2.5, CendR NRP1 mod 0.9 and ADAM10 inh 6.9.
Screening COc1ccc(S[C@]2(C(=O)NCCCN(C)C)CC(=O)N[C@@H]2c2ccc(OC)cc2)cc1 returned ADAM17 inh -2.2 and ADAM10 inh -4.3.
For CCOC(=O)C1(Cc2ccccc2)CCN(Cc2cccn2-c2nccs2)CC1 the results were ADAM17 inh 1.8, Arrestin-AP2 inh -0.4, CaV13 FRET inh 4.4, FAS TE block 4.5, CendR NRP1 mod 33.0* and ADAM10 inh 2.4.
`COc1cccc(C(O)c2nc(-c3cnn(C)c3)cs2)c1` (stereo not given) gave ADAM17 inh -2.1, CaV13 FRET inh -5.9, FAS TE block -11.3, CendR NRP1 mod -10.9 and ADAM10 inh -1.9.
COc1ccc(NC(=O)c2cc(C3CCCCN3S(=O)(=O)c3ccc(C#N)cc3)on2)c(C)c1 (stereo not given) was read as ADAM17 inh -0.1, CaV13 FRET inh -9.0, FAS TE block 14.1, CendR NRP1 mod -0.5 and ADAM10 inh 6.1.
Screening Cc1cc(SCC(=O)N2CCN(C(=O)c3ccco3)CC2)c(C)cc1Br returned ADAM17 inh -2.4, Arrestin-AP2 inh -2.8, CaV13 FRET inh -2.0, FAS TE block 9.5, CendR NRP1 mod 21.8* and ADAM10 inh -9.7.
For C[C@@]12CCC3[C@@](CCC4[C@@]3(C)CCC[C@@]4(C)C(=O)NC3CCCCC3)(CC1=O)C2 (stereo not given in full) the results were ADAM17 inh -2.6, Arrestin-AP2 inh 7.1, CaV13 FRET inh -5.0, FAS TE block 27.5, CendR NRP1 mod 32.2* and ADAM10 inh -2.3.
Screening COc1ccc(C2=CN(Cc3ccccc3)C(c3ccccc3)CC2=O)cc1 (stereo not given) returned ADAM17 inh -2.6, Arrestin-AP2 inh -1.4, CaV13 FRET inh -13.4, FAS TE block 16.7, CendR NRP1 mod 20.7* and ADAM10 inh -8.0.
`O=S(=O)(c1cccs1)N1CCCCC1` gave ADAM17 inh 0.8, CaV13 FRET inh -4.3, FAS TE block -4.1, CendR NRP1 mod 34.7* and ADAM10 inh 2.5.
For CCn1c(SCC(=O)Nc2ccc(C(=O)OC)cc2)nnc1-c1cccc(Cl)c1 the results were ADAM17 inh 3.6 and ADAM10 inh 4.3.
For C=C1CCN([C@@H](CC(C)C)C(=O)NCc2ccc(Cl)c(Cl)c2)S(=O)(=O)c2ccccc21 the results were ADAM17 inh 5.3, Arrestin-AP2 inh -4.1, CaV13 FRET inh -11.4, FAS TE block 24.4, CendR NRP1 mod 32.5* and ADAM10 inh 10.6.
Screening CC(C)(C)NC(=O)C(Cc1ccccc1)NS(=O)(=O)c1ccc2c(c1)CCC(=O)N2 (stereo not given) returned ADAM17 inh -1.0, Arrestin-AP2 inh 4.8, CaV13 FRET inh -4.5, FAS TE block -3.9, CendR NRP1 mod 16.8 and ADAM10 inh -0.2.
`O=C(NN=Cc1ccc(-c2ccccc2)cc1)c1cc(-c2ccc(Cl)cc2)n[nH]1` gave ADAM17 inh -0.2 and ADAM10 inh -0.1.
`CC(=O)NC1C(=O)N(CCc2ccccc2)c2ccc(Br)cc21` (stereo not given) gave ADAM17 inh 1.5, Arrestin-AP2 inh 14.2, CaV13 FRET inh -6.4, FAS TE block 0.6, CendR NRP1 mod 34.8* and ADAM10 inh 2.9.
Screening O=C(CNc1cccc(S(=O)(=O)N2CCCC2)c1)Nc1ccc(C(F)(F)F)cc1 returned ADAM17 inh 5.6, Arrestin-AP2 inh -5.8, CaV13 FRET inh -4.8, FAS TE block 14.2, CendR NRP1 mod -8.8 and ADAM10 inh 11.0.
Screening CCOC(=O)C1=C(COC(=O)c2ccc(OC(C)C)cc2)NC(=O)NC1C (stereo not given) returned ADAM17 inh 0.2, Arrestin-AP2 inh 37.6, CaV13 FRET inh -6.1, FAS TE block 1.1, CendR NRP1 mod -4.6 and ADAM10 inh 4.5.
For N#Cc1ccc(COC(=O)c2cnc(Cl)c(Cl)c2)cc1 the results were ADAM17 inh 3.3, Arrestin-AP2 inh -5.8, CaV13 FRET inh -4.9, FAS TE block 24.5, CendR NRP1 mod 25.0* and ADAM10 inh 9.4.
CC(=O)N1CCC(C(=O)N2CCN(S(=O)(=O)c3cccs3)CC2)CC1 was read as ADAM17 inh -0.4, Arrestin-AP2 inh -2.9, FAS TE block -5.6, CendR NRP1 mod 37.2* and ADAM10 inh -6.5.
CC(C)C[C@@]12C(=O)N(c3cccc(Cl)c3)C(=O)N1[C@H](c1ccc(F)cc1)[C@@H]1C(=O)N(C3CCCCC3)C(=O)[C@@H]12 was read as ADAM17 inh -2.5, Arrestin-AP2 inh 1.8, CaV13 FRET inh -5.8, FAS TE block 84.0*, CendR NRP1 mod 2.4 and ADAM10 inh 4.1.
For COc1ccc(-c2coc3c(C(=O)N4CCN(C)CC4)cccc23)c(C)c1 the results were ADAM17 inh 1.3, CaV13 FRET inh -12.4, FAS TE block -0.5, CendR NRP1 mod -12.2 and ADAM10 inh 2.9.
